Assay results taken from ChEMBL document CHEMBL3046752, “Characterization of the volatile constituents in the essential oil of Pistacia lentiscus L. from different origins and its antifungal and antioxidant activity” (2007).

Columns and labels:
Aspergillus flavus [1] = assay: Antifungal activity against Aspergillus flavus assessed as mycelial growth at 60 uL after 4 to 12 days by agar disk diffusion method relative to untreated control; assay type: functional
In short: (§1)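 Aspergillus flavus, isolated from feeds, was grown on PDA plates seeded with 6 mm mycelial plugs from 10-day cultures. Three paper disks per dish carried either 60 µL pure essential oil or 60, 40 or 20 µL of single major oil constituents. Plates were sealed and incubated in the dark at 22 °C. Average colony diameter was read at 4, 8 and 12 days against water-impregnated disk controls.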

Aspergillus flavus [2] = assay: Antifungal activity against Aspergillus flavus assessed as mycelial growth at 20 uL after 4 to 12 days by agar disk diffusion method relative to untreated control; assay type: functional; in short: as §1

Compound	Activity (Aspergillus flavus [1])	Activity (Aspergillus flavus [2])
CC1=CCC(=C(C)C)CC1 [TERPINOLENE]	0%	0%
CC1=CC=C(C(C)C)CC1 [ALPHA-TERPINENE]	0%	0%
CC1=CC[C@@H](C(C)(C)O)CC1 [ALPHA-TERPINEOL]	100%	100%
CC1=CCC(C(C)C)=CC1 [GAMMA-TERPINENE]	0%	0%
CC1=CC[C@H](C(C)C)C=C1 [ALPHA-PHELLANDRENE]	0%	0%
CC1=CCC(O)(C(C)C)CC1 (configuration not stated) [TERPINEOL]	100%	100%
